Measurements taken from ChEMBL document CHEMBL3244244, “Folate analogues altered in the C9-N10 bridge region: 11-thiohomofolic acid” (J Med Chem, 1979).
Converted amounts (≈) assume the structure as drawn. One block for each compound: values may come before it. The source made the active and inactive calls. The rule behind the calls is not given here.

How the values were obtained:
[1] = tested on: Lacticaseibacillus casei; assay: Antifolate activity against Lactobacillus casei ATCC 7469 assessed as growth inhibition; assay type: functional, organism-based
[2] = tested on: Enterococcus faecium; assay: Antifolate activity against Streptococcus faecium ATCC 8043 assessed as growth inhibition; assay type: functional, organism-based; conditions: for IC50: read-out: I50
[3] = target: Dihydrofolate reductase (Lactobacillus casei) (UniProt P00381); assay: Activity of Lactobacillus casei DHFR; conditions: Lacticaseibacillus casei
Chain of Dihydrofolate reductase (Lactobacillus casei) (P00381 whole entry): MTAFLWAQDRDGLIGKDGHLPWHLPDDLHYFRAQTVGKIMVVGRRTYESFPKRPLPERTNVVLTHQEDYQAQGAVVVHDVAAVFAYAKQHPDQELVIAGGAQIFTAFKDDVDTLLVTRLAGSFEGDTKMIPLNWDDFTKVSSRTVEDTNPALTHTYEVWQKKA
In short: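 The 7,8-dihydro form of the test folate analogue replaced the natural substrate in the previously described L. casei DHFR assay medium.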

[4] = tested on: Lacticaseibacillus casei; assay: Antifolate activity against Lactobacillus casei ATCC 7469 assessed as growth inhibition at 1.6 ug/ml; assay type: functional, organism-based
In short: (§1)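 Bacterial growth was run in each organism's own assay medium by earlier-reported methods, with test agent at 1.6 μg/mL.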

[5] = tested on: Enterococcus faecium; assay: Antifolate activity against Streptococcus faecium ATCC 8043 assessed as growth inhibition at 1.6 ug/ml; assay type: functional, organism-based; in short: as §1
[6] = target: Dihydrofolate reductase (Lactobacillus casei) (UniProt P00381); assay: Inhibition of Lactobacillus casei DHFR; conditions: Lacticaseibacillus casei
[7] = target: T1, Thymidylate synthase (Lactobacillus casei) (UniProt P00469); assay: Inhibition of Lactobacillus casei thymidylate synthase; conditions: Lacticaseibacillus casei
T1 sequence (whole entry): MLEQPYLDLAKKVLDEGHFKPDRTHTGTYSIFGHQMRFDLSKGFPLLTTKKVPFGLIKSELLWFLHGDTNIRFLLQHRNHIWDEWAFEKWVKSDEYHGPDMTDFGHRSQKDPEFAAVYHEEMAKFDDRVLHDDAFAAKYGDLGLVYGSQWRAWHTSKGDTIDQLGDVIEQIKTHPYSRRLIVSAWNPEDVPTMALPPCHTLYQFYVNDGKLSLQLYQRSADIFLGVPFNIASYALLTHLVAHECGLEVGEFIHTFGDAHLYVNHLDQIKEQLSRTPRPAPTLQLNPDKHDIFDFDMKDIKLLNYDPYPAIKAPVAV

SMILES: Nc1nc2ncc(CCSc3ccc(C(=O)O)cc3)nc2c(=O)[nH]1
growth inhibition (GI) [1]: inactive
growth inhibition (GI) [2]: inactive

SMILES: Nc1nc(=O)c2c([nH]1)NCC(CCNc1ccc(C(=O)N[C@@H](CCC(=O)O)C(=O)O)cc1)N2 (some centres not stated)
IC50 [2]: 0.7 ng/mL (≈ 1.52 nM)

SMILES: COC(=O)c1ccc(SCCc2cnc3nc(N)[nH]c(=O)c3n2)cc1
growth inhibition (GI) [1]: inactive
growth inhibition (GI) [2]: inactive

Activity [3]: Active
SMILES: Nc1nc(=O)c2c([nH]1)NCC(CCSc1ccc(C(=O)N[C@@H](CCC(=O)O)C(=O)O)cc1)=N2

SMILES: Nc1nc(=O)c2c([nH]1)NCC(CCSc1ccc(C(=O)N[C@@H](CCC(=O)O)C(=O)O)cc1)N2 (some centres not stated)
I50 [1]: 8 ×10⁻⁷ g/ml
IC50 [2]: 1.2 ng/mL (≈ 2.52 nM)

SMILES: Nc1nc(=O)c2nc(COc3ccc(C(=O)N[C@@H](CCC(=O)O)C(=O)O)cc3)cnc2[nH]1
growth inhibition (GI) [1]: Active
growth inhibition (GI) [2]: Active

SMILES: Nc1nc(=O)c2nc(CSc3ccc(C(=O)N[C@@H](CCC(=O)O)C(=O)O)cc3)cnc2[nH]1
growth inhibition (GI) [1]: Active
growth inhibition (GI) [2]: Active

Activity [3]: inactive
inhibition [6]: inactive
inhibition [7]: inactive
SMILES: Nc1nc(O)c2nc(CCSc3ccc(C(=O)N[C@@H](CCC(=O)O)C(=O)O)cc3)cnc2n1
growth inhibition (GI) [4]: inactive
growth inhibition (GI) [5]: inactive
